From PubChem BioAssay
In the library only some 2.3% were active in any assay of this set; here they are far more common.
ATG4B inhibitor: ATG4B protease inhibitors, primary screen, biochemical, fluorescence, uHTS; Cysteine protease ATG4B (Homo sapiens), Q9Y4P1; ATG4B cleavage of LC3-PLA2, NBD-HPC fluorescence, 1 h; inhibition, % at 8.33 µM; 340,000 compounds, 0.51% hits; AID 504462, 2011; in the data active means inhibition above about 40%
Target sequence (Q9Y4P1 whole entry, looked up): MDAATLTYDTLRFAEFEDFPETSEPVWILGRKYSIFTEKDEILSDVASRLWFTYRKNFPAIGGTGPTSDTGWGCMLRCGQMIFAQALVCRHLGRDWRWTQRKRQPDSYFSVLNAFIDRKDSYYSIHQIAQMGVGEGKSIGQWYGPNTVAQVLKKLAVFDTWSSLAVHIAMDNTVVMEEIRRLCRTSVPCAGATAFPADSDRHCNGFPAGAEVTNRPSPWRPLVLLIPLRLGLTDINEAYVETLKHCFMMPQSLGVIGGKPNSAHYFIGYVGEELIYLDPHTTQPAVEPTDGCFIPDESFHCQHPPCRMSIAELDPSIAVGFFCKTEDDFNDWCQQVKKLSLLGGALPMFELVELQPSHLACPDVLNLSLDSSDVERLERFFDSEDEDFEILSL
MPTP block: mitochondrial permeability transition pore inhibitors, primary screen, biochemical, isolated mouse mitochondria, absorbance; Ca2+ swelling absorbance, 30 min; 360,000 compounds, 1.4% hits; AID 602449, 2012; inhibition, % at 10 µM;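 active means inhibition of 50% or more, scaled per plate between neutral and stimulator controls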;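 further: 0% = DMSO wells given calcium and 100% = 1 mM EGTA wells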
SKN-1 block: suppressors of acrylamide-induced Pgst-4::GFP reporter in worms, primary screen, SKN-1 inhibitor project, whole organism, uHTS, GFP/RFP fluorescence ratio, strain VP596; inhibition, % at 21.8 µM; C. elegans VP596 Pgst-4::GFP/RFP ratio, 24 h; 360,000 compounds, 0.49% hits; AID 624304, 2012;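 active means interference check ratio from 0.5 to 1.5 plus GFP to RFP signal ratio inhibition reaching or exceeding a fixed threshold, cut at about 30% in these data, passing the limit was not always enough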
MT1-MMP act inh: blockers of MT1-MMP proenzyme processing, primary screen, HT1080 RFP-PRO-GFP cells, GFP/RFP fluorescence; AID 651647, 2012; GFP/RFP ratio fluorescence, overnight; percent of plate control window, DMSO zero; GFP/RFP ratio change, % at 20 µM; 360,000 compounds, 0.061% hits;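 active means GFP/RFP ratio change of at least 30% with cell ATP level not reduced by more than half and red fluorescence within 50% of control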
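Material: RFP-PRO-GFP reporter HT1080 cells. Dosing: single-point 20 µM compound, 1% DMSO. Controls: DMSO and RFP-L50D-GFP cell wells. Timing: cells overnight before dosing, compound overnight, 37 °C, 5% CO2. Measure: GFP/RFP fluorescence ratio.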
Rh123 counter: fluorescence retest of MPTP screen hits in isolated mitochondria, single concentration; shares compounds with MPTP block; membrane potential, Rhodamine 123 fluorescence; inhibition, % at 10 µM; 5,000 compounds, 78% hits; in the data active means inhibition above about 22%;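 further: 0% = DMSO vehicle and 100% = positive control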
MPTP swell DR: mitochondrial permeability transition pore inhibitors, dose response, biochemical, absorbance, uHTS hits; isolated mitochondria swelling; shares compounds with MPTP block; IC50, µM; 780 compounds, 58% hits; AID 651561, 2012; in the data active means IC50 below about 20 µM
MPTP cs DR: fluorescent counter-screen in isolated mitochondria, dose response, counter-screen for MPTP inhibitor project, biochemical, fluorescence, uHTS hits. shares compounds with MPTP block. isolated mitochondria counterscreen, fluorescence read-out. AID 651564, 2012. 780 compounds, 49% hits. IC50, µM; in the data active means IC50 below about 80 µM
Starred values were filed as active, the others as inactive; i = inactive; nt = no result given.

SMILES	ATG4B inhibitor	MPTP block	SKN-1 block	MT1-MMP act inh	Rh123 counter	others
C=CCc1cccc(CNc2nc3ccccc3n2CCC)c1O	16	52*	4	-8	53*
Oc1ccc(C[C@H]2CNCCN2CCc2cccc3ccccc23)cc1	-4	76*	5	-7	-8	MPTP swell DR=4.8*;MPTP cs DR=>80
CC(C)(CNC(=S)NCCc1ccccc1)CNC(=S)NCCc1ccccc1	4	80*	3	-1	85*
CC(=O)N1CCc2ccc(S(=O)(=O)N3CCN(C)CC3)cc21	2	0	13	0	nt
CCOC(=O)c1ccc(N2N=C(C)/C(=C/C=C/c3ccco3)C2=O)cc1	-4	6	9	-1	nt
COc1ccc(Cc2n[nH]c(=S)n2NC(=O)Nc2ccc(Cl)c(Cl)c2)cc1	-6	92*	0	-1	90*
CCn1cc(CNC(=S)Nc2cccc(Cl)c2C)cn1	0	-1	-8	3	nt
CCn1c(-c2ccc(C(C)(C)C)cc2)n[nH]c1=S	-7	69*	12	3	16	MPTP swell DR=18*;MPTP cs DR=26*
COc1ccc2c(C)nc(Nc3nc(-c4ccccc4)cc(=O)[nH]3)nc2c1	-7	2	-14	-1	nt
COC(=O)c1cc(NC(=S)NC(=O)c2ccccc2)ccc1N1CCOCC1	-6	0	2	2	nt
O=[N+]([O-])c1c(Nc2ccc(O)cc2)cc(Cl)c2nonc12	5	2	10	-5	nt
CCCCc1c(-c2ccccc2OC)ncn1CCc1ccccc1OC	nt	80*	-13	-4	115*
NC(=O)CCC(NC(=O)c1ccc(Cl)cc1)C(=O)O (stereo not drawn)	7	-1	8	-2	nt
Cc1nc2nc(NC(=O)c3ccco3)nn2c(C)c1Cl	-2	-2	-11	0	nt
O=C(NCc1cccs1)C1CC(=O)N(Cc2ccccc2)C1 (stereo not drawn)	1	1	-6	-1	nt
COc1ccc(C2/C=C\CN(C(=O)Nc3ccc(C(F)(F)F)cc3)CC(=O)N2Cc2ccc(F)cc2)cc1 (stereo not drawn)	1	103*	13	-1	100*
Fc1ccc(-[n+]2nc(Nc3ccccc3)sc2-c2c3ccccc3cc3ccccc23)cc1	18	92*	-14	16	111*
O=C(Nc1nnc(CC2=CCCCC2)s1)c1cccs1	-6	-2	9	3	nt
Cc1cc(NCCO)c2cc(O)ccc2n1	-2	-2	15	6	nt
CCCCC(=O)Nc1ncc([N+](=O)[O-])s1	-1	1	-11	-1	nt
O=C(Nc1ccc(Cl)cc1)N1CCC(c2nc(-c3ccc(F)cc3)no2)CC1	0	90*	17	0	76*
c1ccc(CNc2ncnc3scc(-c4cccs4)c23)nc1	-5	72*	9	1	57*
CCC(=O)c1cc(Br)ccc1OCC(=O)N1CCN(S(=O)(=O)c2ccccc2)CC1	-5	1	-23	-1	nt
Cc1ccc(S(=O)(=O)N2CCN(C(=O)C(O)c3ccccc3)CC2)cc1 (stereo not drawn)	nt	0	-4	0	nt
Cc1ccccc1OCc1nnc(SCC(=O)Nc2ccc3nc(SCC(=O)Nc4ccccc4)sc3c2)n1C	-4	4	7	-2	nt
SMILES	ATG4B inhibitor	MPTP block	SKN-1 block	MT1-MMP act inh	Rh123 counter	others
CCOC(=O)c1sc(-c2ccccc2)cc1NC(=O)Nc1ccc([N+](=O)[O-])cc1	5	87*	4	0	-5	MPTP swell DR=i;MPTP cs DR=<2.5*
COc1ccc(OCC(=O)Nc2ccc(OC)c(S(=O)(=O)N3CCCCC3)c2)cc1	-4	-1	14	-2	nt
Cc1ccc2nc(SCC(=O)NCc3ccc(F)cc3)nc(=O)n2c1	-12	-2	12	-2	nt
O=C(O)c1cccnc1Sc1ccc(Br)cc1	7	-1	2	-1	nt
O=C1CCC(C(=O)OCc2cc(Cl)ccc2OC(F)F)N1 (stereo not drawn)	4	0	30	-3	nt
O=C(Cc1ccc(F)cc1)N[C@@H]1c2ccccc2CC[C@@H]1O	4	0	9	-2	nt
OC(COc1ccc(Cl)cc1)CN1C2=NCCCN2c2ccccc21 (stereo not drawn)	-6	70*	4	0	-7	MPTP swell DR=18*;MPTP cs DR=>80
CCc1ccc(OCC(=O)NC(NC(=S)Nc2ccccc2OC)C(Cl)(Cl)Cl)cc1 (stereo not drawn)	5	92*	-4	-9	89*
OCCNC(=S)NCCc1ccccc1	5	-2	-9	5	nt
CC(=O)c1ccc(NC(=S)Nc2ccc(Br)c(Cl)c2)cc1	-5	96*	-9	3	100*
Cc1ccc(CSCc2nc3ccccc3[nH]2)cc1	3	-3	-2	3	nt
COc1ccc(-c2csc(NC(=O)C3CCN(C(=O)c4ccc(F)cc4)CC3)n2)cc1OC	-4	2	2	1	nt
CC(C)CC(C(=O)Nc1oc(-c2ccccc2)c(-c2ccccc2)c1C#N)N1C(=O)c2ccccc2C1=O (stereo not drawn)	8	74*	15	-3	69*
COc1ccc(S(=O)(=O)Nc2cc(OC)c(NC(=O)c3ccco3)cc2OC)cc1	-11	0	16	1	nt
COc1ccccc1CNc1ncnc2sccc12	-13	52*	-16	8	76*
CCC(C)[C@H](NC(=O)NCc1ccc(S(N)(=O)=O)cc1)C(=O)O (stereo partly drawn)	0	0	-5	3	nt
O=C(Nc1ncc([N+](=O)[O-])s1)c1cccc([N+](=O)[O-])c1	3	56*	8	-18	79*
O=C(NCc1csc(-c2cccs2)n1)Nc1cccc(Cl)c1	5	76*	8	2	82*
O=C(C(=O)N1CCC(Cc2ccccc2)CC1)c1ccccc1Br	nt	0	-8	-2	nt
O=C(NC(NC(=S)Nc1cccc(Cl)c1)C(Cl)(Cl)Cl)OCc1ccccc1 (stereo not drawn)	-5	91*	0	-3	76*
CC(C)[C@@H]1CC[C@@H](C)C[C@H]1OC(=O)C[n+]1cc(-c2ccc(Cl)cc2)n2c1CCCCC2	17	64*	-8	-13	86*
CN(C)CCN(C(=O)C1CCN(S(=O)(=O)c2cccs2)CC1)c1nc2ccc(F)cc2s1	-1	12	5	3	nt
